Experimental data as given in ChEMBL document CHEMBL4024795, “G-Quadruplex Identification in the Genome of Protozoan Parasites Points to Naphthalene Diimide Ligands as New Antiparasitic Agents” (J Med Chem, 2018).
Activity calls are given as the source filed them. No cut-off for these calls is given here.

Legend:
[1] = tested on: Trypanosoma brucei brucei; assay: Antitrypanosomal activity against bloodstream form of Trypanosoma brucei brucei after 72 hrs by alamar blue assay; type: functional
Outline: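 Bloodstream-form T. b. brucei single marker S427 (S16) in HMI-9 + 10% hiFBS, seeded at 1 × 10^4 per mL. Increasing compound concentrations for 72 h at 37 °C, 5% CO2. Proliferation by alamarBlue fluorescence (ex 550/em 590 nm).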

[2] = tested on: Leishmania major; assay: Antileishmanial activity against Leishmania major MHOM/IL/80/Friedlin promastigotes after 72 hrs by MTT assay; type: functional
Outline: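 L. major Friedlin promastigotes at 1 × 10^6 per mL, 72 h at 28 °C in modified RPMI-1640 + 10% hiFBS with increasing drug concentrations; proliferation by MTT, absorbance 540 nm.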

[3] = tested on: MRC5; assay: Cytotoxicity against human MRC5 cells assessed as cell growth inhibition after 72 hrs by MTT assay; type: cell-based; conditions: MRC5, 72 h
Outline: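 MRC5 cells in low-glucose DMEM + 10% hiFBS, seeded by trypsinization at 5000 cells/well with increasing compound concentrations. MTT read-out after 72 h at 37 °C. IC50 = 50% growth reduction versus untreated cells.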

[4] = tested on: Plasmodium falciparum; assay: Antimalarial activity against erythrocyte stage of Plasmodium falciparum 3D7 preincubated for 48 hrs followed by [3H]-hypoxanthine addition measured after 18 hrs by liquid scintillation counting; type: functional
Outline: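 P. falciparum 3D7-infected erythrocytes (1.5% hematocrit, 0.6% parasitemia) in RPMI 1640 + 10% AB human serum, DMSO ≤0.25% final. After 48 h at 37 °C, 0.6 μCi [3H]-hypoxanthine added for 18 h. Cells harvested onto glass-fibre filters and counted by scintillation, with uninfected-erythrocyte background subtracted. IC50 = 50% growth inhibition.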

[5] = Selectivity index, ratio of IC50 for human MRC5 cells to IC50 for Leishmania major MHOM/IL/80/Friedlin promastigotes; type: toxicity; conditions: read-out: Ratio IC50
Outline: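 SI is IC50(MRC-5)/IC50(parasite). L. major Friedlin promastigotes (1 × 10^6/mL) were exposed to increasing compound in modified RPMI-1640 + 10% hiFBS for 72 h at 28 °C, with MTT read at 540 nm. MRC5 cells (5000/well, low-glucose DMEM + 10% hiFBS) got increasing compound for 72 h at 37 °C, with MTT read-out. IC50 is versus untreated cells.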

[6] = Selectivity index, ratio of IC50 for human MRC5 cells to IC50 for bloodstream form of Trypanosoma brucei brucei; type: toxicity; conditions: read-out: Ratio IC50
Outline: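 Ratio of IC50 in MRC-5 to IC50 in parasite. Bloodstream-form T. b. brucei single-marker S427 (1 × 10^4/mL, HMI-9 + 10% hiFBS) was exposed to increasing compound for 72 h at 37 °C, 5% CO2, with alamarBlue fluorescence (ex 550/em 590).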

[7] = Selectivity index, ratio of IC50 for human MRC5 cells to IC50 for erythrocyte stage of Plasmodium falciparum 3D7; type: toxicity; conditions: read-out: Ratio IC50
[8] = organism: Danio rerio; assay: Acute toxicity in AB zebrafish embryo assessed as no observed effect concentration with mortality score of >20% at 100 uM after 96 hrs post-fertlization; conditions: in vivo
Outline: (§1)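 AB-strain embryos, with abnormal ones discarded, were placed 20 per condition at 3 hpf into compound dilutions in 0.1% DMSO/E3 (0.01, 0.1, 1, 10, 100 μM) and kept at 28.5 °C to 96 hpf. Mortality was scored and LC50 fitted by sigmoidal curve. NOEC/LOEC took >20% mortality as the effect. Controls were 0.1% DMSO (triplicate) and DEAB.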

[9] = organism: Danio rerio; assay: (§2) Acute toxicity in AB zebrafish embryo assessed as mortality after 96 hrs post-fertlization; conditions: in vivo, 96 h; outline: as §1
[10] = as §2; design: species or system Danio rerio; conditions: AB, in vivo; outline: as §1
[11] = tested on: Trypanosoma brucei; assay: Binding affinity to Trypanosoma brucei FT-labeled EBR1 G-quadruplex DNA at 3 uM by circular dichroism spectroscopic analysis
Outline: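 EBR1-FT quadruplex at 3 μM in 10 mM lithium cacodylate pH 7.2 with 100 mM KCl, titrated with ligand (ratio 1:0 to 1:10). Spectra recorded at 25 °C in a 1 cm cell, average of three scans at 100 nm/min, 2 nm bandwidth.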

[12] = Drug localization in Trypanosoma brucei nucleus at 5 uM after 30 mins by confocal microscopic analysis; type: ADME; conditions: 0.5 h
Outline: (§3)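 T. brucei exposed to 5 μM compound in medium at 37 °C for 30 or 150 min. Fixed in 4% paraformaldehyde for 30 min, washed twice in cold PBS, then imaged by confocal microscopy using the compounds' intrinsic fluorescence.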

[13] = Drug localization in Trypanosoma brucei kinetoplast at 5 uM after 30 mins by confocal microscopic analysis; type: ADME; conditions: 0.5 h; outline: as §3
[14] = tested on: Trypanosoma brucei; assay: Drug localization in Trypanosoma brucei nucleus at 5 uM after 150 mins by confocal microscopic analysis; type: ADME; conditions: 2.5 h; outline: as §3
[15] = Drug localization in Trypanosoma brucei kinetoplast at 5 uM after 150 mins by confocal microscopic analysis; type: ADME; conditions: 2.5 h; outline: as §3
[16] = organism: Danio rerio; assay: Acute toxicity in AB zebrafish embryo assessed as lowest observed effect concentration with mortality score of >20% at 100 uM after 96 hrs post-fertlization; conditions: in vivo; outline: as §1
[17] = tested on: human telomeric hTel G-quadruplex DNA (Homo sapiens); assay: Binding affinity to FT-labeled human telomeric hTel G-quadruplex DNA assessed as change in melting temperature at 2 uM at pH 7.2 by FRET melting assay

| SMILES | IC50 [1] [µM] | IC50 [2] [µM] | IC50 [3] [µM] | IC50 [4] [µM] | selectivity ratio [5] | selectivity ratio [6] | selectivity ratio [7] | NOAEL [8] [µM] | LC50 [9] [µM] | LC50 at 96 h [10] [µM] | Activity [11] | Drug uptake [12] | Drug uptake [13] | Drug uptake [14] | Drug uptake [15] | MTC [16] [µM] | ΔTm [17] [°C] |
| --- | --- | --- | --- | --- | --- | --- | --- | --- | --- | --- | --- | --- | --- | --- | --- | --- | --- |
| C[n+]1ccc(-c2c3nc(c(-c4cc[n+](C)cc4)c4ccc([nH]4)c(-c4cc[n+](C)cc4)c4nc(c(-c5cc[n+](C)cc5)c5ccc2[nH]5)C=C4)C=C3)cc1 | > 10 | 20.8 | > 25 | > 25 | > 1.7 |  |  |  |  |  |  |  |  |  |  |  |  |
| C[C@H]1O[C@@H](n2cc(CNc3cc4c5c(ccc6c5c3C(=O)N(CCCN(C)C)C6=O)C(=O)N(CCCN(C)C)C4=O)nn2)[C@H](O)[C@@H](O)[C@@H]1O | 0.017 | 0.184 | 0.91 | 0.225 | 4.9 | 53.5 | 4 | 100 | 170 |  |  |  |  |  |  |  |  |
| NCCOc1cc(C(=O)Nc2cc(OCCN)c3ccccc3n2)nc(C(=O)Nc2cc(OCCN)c3ccccc3n2)c1 [PYRIDOSTATIN] | 7.82 | 5 | 5.38 | 2.65 | 1.1 | 0.7 | 2 |  |  |  |  |  |  |  |  |  |  |
| CCCCCCCCCCCCCCCCOP(=O)([O-])OCC[N+](C)(C)C [MILTEFOSINE] |  | 6.07 |  |  |  |  |  |  |  |  |  |  |  |  |  |  |  |
| CN(C)c1ccc(Nc2c3ccc(NC(=O)CCN4CCCC4)cc3nc3cc(NC(=O)CCN4CCCC4)ccc23)cc1 | 5.51 | 12.7 | 8.33 | 9.7 | 0.7 | 1.5 | 0.9 |  |  |  |  |  |  |  |  |  |  |
| CC(=O)N[C@@H]1[C@@H](O)[C@H](O)[C@@H](CO)O[C@H]1n1cc(CNc2cc3c4c(ccc5c4c2C(=O)N(CCCN(C)C)C5=O)C(=O)N(CCCN(C)C)C3=O)nn1 | 0.089 | 1.04 | 0.51 | 0.36 | 0.5 | 5.7 | 1.4 | 100 |  | > 1000 |  |  |  |  |  |  |  |
| CCCNc1cc2c3c(ccc4c3c1C(=O)N(CCCN(C)C)C4=O)C(=O)N(CCCN(C)C)C2=O |  | 0.034 | 0.36 | 0.091 |  |  | 4 | 100 | 410 |  | Active | Active | Active | Active | Active | 1000 | 19 |
| CN(C)CCCN1C(=O)c2ccc3c4c(c(NCc5cn([C@@H]6O[C@H](CO)[C@@H](O)[C@H](O)[C@H]6O)nn5)cc(c24)C1=O)C(=O)N(CCCN(C)C)C3=O | 0.024 | 0.244 | 1.15 | 1.35 |  |  | 0.9 | 100 |  | > 1000 |  |  |  |  |  |  |  |
| CN(C)CCCN1C(=O)c2ccc3c4c(c(NCc5cn(CCO[C@@H]6O[C@H](CO)[C@@H](O)[C@H](O)[C@H]6O)nn5)cc(c24)C1=O)C(=O)N(CCCN(C)C)C3=O |  | 0.537 | 0.71 | 0.275 |  |  | 2.6 | 100 |  | > 1000 | Active | Active | Active | Active | Active |  | 10 |
| CN(C)CCCN1C(=O)c2ccc3c4c(c(NCc5cn(CCO[C@H]6O[C@H](CO)[C@@H](O)[C@H](O)[C@@H]6O)nn5)cc(c24)C1=O)C(=O)N(CCCN(C)C)C3=O | 0.021 | 0.306 | 0.81 | 0.18 | 2.6 | 38.6 | 4.5 | 100 |  | > 1000 |  |  |  |  |  |  |  |
